Laboratory results taken from ChEMBL document CHEMBL1127309, “A novel and useful descriptor for hydrophobicity, partition coefficient micellar-water, and its application to a QSAR study of antiplatelet agents” (J Med Chem, 1994).

Legend:
[1] = tested on: Rattus norvegicus; experiment: Tested for antiplatelet activity in rat by conversion of the original antiplatelet activity data (%) to antiplatelet activity values at 10 umol/kg; type: functional
[2] = Retention time at 40 mM; type: ADME; settings: 40000 µM
Procedure, shortened: (§1)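 Reversed-phase HPLC on a C8 column (4.6 × 100 mm, 10 µm) at room temperature (22-25 °C). The mobile phase was Brij35 micelle solution in 10 mM phosphate buffer, pH 4.01, run separately at 25, 30, 35 and 40 mM Brij35. NaNO₃ served as the dead-time marker.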

[3] = tested on: Rattus norvegicus; experiment: Tested for inhibitory activity on rat platelet aggregation induced by collagen measured after 1 hr of oral administration of compound (10 mg/kg) in rat.; type: functional
[4] = Retention time at 25 mM; type: ADME; settings: 25000 µM; procedure, shortened: as §1
[5] = Retention time at 30 mM; type: ADME; settings: 30000 µM; procedure, shortened: as §1
[6] = Retention time at 35 mM; type: ADME; settings: 35000 µM; procedure, shortened: as §1
[7] = tested on: Rattus norvegicus; experiment: Tested for inhibitory activity on rat platelet aggregation induced by collagen ex vivo measured after 1 hr of oral administration of compound (10 mg/kg) in rat.; type: functional

SMILES | Log APA [1] | Retention time [2] | Inhibition [3] | Retention time [4] | Retention time [5] | Retention time [6] | Inhibition [7]
COc1cc2c(cc1-c1nc(C)c(-c3cccnc3)[nH]1)nc(O)n2C | 0.57 | 1.331 min | 11% | 1.375 min | 1.362 min | 1.345 min | –
COc1c(-c2nc(C)c(-c3cccnc3)[nH]2)cc2nc(O)[nH]c2c1Cl | 0.79 | 1.289 min | 17% | 1.32 min | 1.301 min | 1.296 min | –
COc1c(-c2nc(C)c(-c3cccnc3)[nH]2)ccc2[nH]c(C)nc12 | 0.72 | 2.43 min | 16% | 2.79 min | 2.7 min | 2.56 min | –
COc1c(-c2nc(C)c(-c3cccnc3)[nH]2)cc2nc(C)[nH]c2c1Cl | 1.4 | 3.79 min | 63% | 4.69 min | 4.36 min | 4.05 min | –
COc1cc(OC)c(-c2nc(C)c(-c3cccnc3)[nH]2)cc1NC(C)=O | 0.93 | 2.41 min | 24% | 2.75 min | 2.6 min | 2.5 min | –
Cc1nc2cc(Cl)c(-c3nc(C)c(-c4cccnc4)[nH]3)cc2[nH]1 | 0.68 | 3 min | 15% | 3.56 min | 3.41 min | 3.19 min | –
COc1ccccc1-c1nc(C)c(-c2cccnc2)[nH]1 | 1.1 | 3.76 min | 49% | 4.59 min | 4.21 min | 3.97 min | –
COc1cc(NC(C)=O)c([N+](=O)[O-])cc1-c1nc(C)c(-c2cccnc2)[nH]1 | 1.5 | 7.33 min | 86% | 10.35 min | 9.08 min | 8.08 min | –
CSc1ccccc1-c1nc(C)c(-c2cccnc2)[nH]1 | 0.95 | 6 min | 32% | 7.65 min | 7.01 min | 6.46 min | –
Cc1[nH]c(-c2ccccc2N)nc1-c1cccnc1 | 0.8 | 3.07 min | 25% | 3.58 min | 3.37 min | 3.21 min | –
COc1c(-c2nc(C)c(-c3cccnc3)[nH]2)cc(Cl)c2[nH]c(CCC(=O)O)nc12 | 0.4 | 3.1 min | 6% | 3.68 min | 3.47 min | 3.27 min | –
CNC(=O)Nc1ccccc1-c1nc(C)c(-c2cccnc2)[nH]1 | 1.1 | 5 min | 46% | 6.34 min | 5.78 min | 5.35 min | –
Cc1[nH]c(-c2ccccc2Cl)nc1-c1cccnc1 | 0.38 | 6.64 min | 9% | 8.63 min | 7.83 min | 7.17 min | –
Cc1nc2cc(-c3nc(C)c(-c4cccnc4)[nH]3)c(C)cc2[nH]1 | 0.74 | 1.271 min | 18% | 1.3 min | 1.294 min | 1.28 min | –
Cc1[nH]c(-c2ccccc2F)nc1-c1cccnc1 | 1.4 | 6.57 min | 98% | 8.75 min | 7.84 min | 7.13 min | –
Cc1ccccc1-c1nc(C)c(-c2cccnc2)[nH]1 | 0.18 | 4.39 min | 6% | 5.2 min | 4.92 min | 4.64 min | –
COC(=O)Nc1ccccc1-c1nc(C)c(-c2cccnc2)[nH]1 | 1.4 | 6.7 min | – | 8.79 min | 7.94 min | 7.27 min | 73%
COc1cc(NC(C)=O)c(Cl)cc1-c1nc(C)c(-c2cccnc2)[nH]1 | 1.4 | 5.78 min | 65% | 7.95 min | 7.01 min | 6.32 min | –
COc1cc2[nH]c(C)nc2cc1-c1nc(C)c(-c2cccnc2)[nH]1 | 0.83 | 1.99 min | 21% | 2.23 min | 2.16 min | 2.06 min | –
COc1c(-c2nc(C)c(-c3cccnc3)[nH]2)cc(Cl)c2[nH]c(C)nc12 | 1.3 | 6.52 min | 51% | 9.36 min | 8.14 min | 7.24 min | –
CCOC(=O)COc1ccccc1-c1nc(C)c(-c2cccnc2)[nH]1 | 0.6 | 6.18 min | 12% | 9.21 min | 7.12 min | 6.57 min | –
CCOc1ccccc1-c1nc(C)c(-c2cccnc2)[nH]1 | 1.1 | 4.77 min | 45% | 6.01 min | 5.44 min | 5.08 min | –
